According to ChEMBL document CHEMBL1128218, “New alpha-thiol dipeptide dual inhibitors of angiotensin-I converting enzyme and neutral endopeptidase EC 3.4.24.11” (J Med Chem, 1995):

Tests used:
[1] = molecular target: T1, Angiotensin-converting enzyme (Rattus norvegicus) (UniProt P47820); test: Evaluation of plasma inhibition of Angiotensin I converting enzyme activity in conscious rat 2 hours after intravenous administration at a dose of 10 mg/kg; assay type: functional, organism-based; set-up: dose 10 mg/kg
T1 sequence (whole entry): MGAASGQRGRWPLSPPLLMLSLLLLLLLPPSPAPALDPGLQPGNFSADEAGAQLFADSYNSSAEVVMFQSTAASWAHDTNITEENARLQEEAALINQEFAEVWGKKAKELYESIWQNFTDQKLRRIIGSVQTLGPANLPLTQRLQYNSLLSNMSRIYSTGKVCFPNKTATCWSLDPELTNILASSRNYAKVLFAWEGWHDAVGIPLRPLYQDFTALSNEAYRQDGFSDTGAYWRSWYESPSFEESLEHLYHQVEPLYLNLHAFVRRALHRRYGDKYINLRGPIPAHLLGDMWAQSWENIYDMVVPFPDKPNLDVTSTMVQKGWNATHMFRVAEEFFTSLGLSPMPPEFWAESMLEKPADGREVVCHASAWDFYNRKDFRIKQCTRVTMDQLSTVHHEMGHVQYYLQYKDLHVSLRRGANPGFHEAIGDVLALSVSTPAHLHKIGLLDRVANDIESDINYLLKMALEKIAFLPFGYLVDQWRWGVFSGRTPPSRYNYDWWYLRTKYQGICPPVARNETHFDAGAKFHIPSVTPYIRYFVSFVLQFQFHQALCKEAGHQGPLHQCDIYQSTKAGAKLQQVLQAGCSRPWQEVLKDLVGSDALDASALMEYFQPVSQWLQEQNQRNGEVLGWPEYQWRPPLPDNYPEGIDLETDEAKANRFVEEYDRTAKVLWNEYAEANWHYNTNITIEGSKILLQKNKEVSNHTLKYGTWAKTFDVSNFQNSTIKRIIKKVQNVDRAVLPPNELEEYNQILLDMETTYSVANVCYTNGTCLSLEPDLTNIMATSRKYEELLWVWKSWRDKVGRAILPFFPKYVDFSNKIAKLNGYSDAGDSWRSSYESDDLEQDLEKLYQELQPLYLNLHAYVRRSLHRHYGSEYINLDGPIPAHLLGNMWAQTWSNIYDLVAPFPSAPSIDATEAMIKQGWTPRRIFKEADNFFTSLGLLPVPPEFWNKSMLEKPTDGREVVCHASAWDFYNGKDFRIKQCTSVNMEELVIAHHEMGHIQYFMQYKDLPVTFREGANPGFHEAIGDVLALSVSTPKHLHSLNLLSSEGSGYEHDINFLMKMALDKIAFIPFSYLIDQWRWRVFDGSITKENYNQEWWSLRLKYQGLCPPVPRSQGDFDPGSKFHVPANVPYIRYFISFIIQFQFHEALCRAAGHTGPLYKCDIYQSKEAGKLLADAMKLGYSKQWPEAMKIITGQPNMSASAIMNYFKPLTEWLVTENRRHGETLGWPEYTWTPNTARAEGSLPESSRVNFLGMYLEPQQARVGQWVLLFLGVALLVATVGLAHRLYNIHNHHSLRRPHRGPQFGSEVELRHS
How it was run: (§1)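 Male conscious normotensive Sprague-Dawley rats (275-390 g) fitted the day before with femoral arterial and venous catheters under methohexital anesthesia. Three angiotensin-I challenges (300 ng/kg iv) given as baseline. Compound given iv, ia or po (12.3 mg/kg po dose in 3% cornstarch at 1 mg/mL), then AI challenges repeated at set times. Pressor response compared with the mean baseline response and expressed as % inhibition.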

[2] = molecular target: T2, Neprilysin (Rattus norvegicus, UniProt P07861); test: Evaluation of in vitro inhibitory activity against Neutral endopeptidase
T2 sequence (P07861 whole entry): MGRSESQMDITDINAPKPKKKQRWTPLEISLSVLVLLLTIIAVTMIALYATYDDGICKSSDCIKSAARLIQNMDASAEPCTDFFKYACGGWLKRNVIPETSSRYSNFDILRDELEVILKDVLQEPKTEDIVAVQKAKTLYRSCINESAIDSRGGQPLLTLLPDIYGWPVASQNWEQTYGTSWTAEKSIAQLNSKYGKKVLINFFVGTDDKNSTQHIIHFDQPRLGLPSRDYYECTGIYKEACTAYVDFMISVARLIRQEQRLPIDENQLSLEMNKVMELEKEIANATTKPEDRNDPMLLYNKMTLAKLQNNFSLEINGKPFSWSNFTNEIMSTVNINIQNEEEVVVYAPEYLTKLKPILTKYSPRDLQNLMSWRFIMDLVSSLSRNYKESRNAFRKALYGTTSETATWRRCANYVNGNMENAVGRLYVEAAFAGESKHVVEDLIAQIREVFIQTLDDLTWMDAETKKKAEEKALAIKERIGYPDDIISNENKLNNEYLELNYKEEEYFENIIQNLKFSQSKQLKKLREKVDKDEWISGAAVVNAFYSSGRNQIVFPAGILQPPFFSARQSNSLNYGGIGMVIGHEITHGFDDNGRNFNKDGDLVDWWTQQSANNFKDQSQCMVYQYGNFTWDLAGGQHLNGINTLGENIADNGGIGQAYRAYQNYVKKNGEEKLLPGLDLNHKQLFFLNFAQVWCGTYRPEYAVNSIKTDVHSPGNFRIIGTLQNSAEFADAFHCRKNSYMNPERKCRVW
How it was run: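 Rat kidney cortex membrane homogenate (4.2 μg protein) preincubated 10 min at 25 °C with increasing inhibitor concentrations. Then 500 μM GAAP (final) in 50 mM Tris pH 7.4 with leucine aminopeptidase M, 25 min at 25 °C. Done in duplicate; IC50 from curves of seven points near the IC50.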

[3] = molecular target: T1, Angiotensin-converting enzyme (Rattus norvegicus); test: Evaluation of plasma inhibition of Angiotensin I converting enzyme activity in conscious rat 4 hours after intravenous administration at a dose of 10 mg/kg; assay type: functional, organism-based; set-up: dose 10 mg/kg; how it was run: as §1

SMILES	inhibition [1] [%]	IC50 [2] [nM]	inhibition [3] [%]
CC(C)[C@H](S)C(=O)NC1(C(=O)N[C@@H](Cc2ccccn2)C(=O)O)CCCC1	52	3	28
CC(C)[C@H](S)C(=O)NC1(C(=O)N[C@@H](Cc2ccc(O)cc2)C(=O)O)CCCC1	91	1.5	83
CC(C)[C@H](S)C(=O)NC1(C(=O)N[C@@H](Cc2ccc(O)cc2)C(=O)O)CCOCC1	27	6.4	4
CC(C)[C@H](S)C(=O)NC(C)(C)C(=O)N[C@@H](Cc1ccc(O)cc1)C(=O)O	81	9.2	69
O=C(O)[C@H](Cc1ccc(O)cc1)NC(=O)C1(NC(=O)[C@@H](S)Cc2ccccc2)CCCC1	75	3	43
O=C(CS)NC1(C(=O)N[C@@H](Cc2ccc(O)cc2)C(=O)O)CCCC1	15	15	7
CC(C)[C@H](S)C(=O)NC1(C(=O)N[C@@H](Cc2ccsc2)C(=O)O)CCCC1	100	2.6	87
CC(C)[C@H](S)C(=O)NC1(C(=O)N[C@@H](Cc2ccc(O)cc2)C(=O)O)CC1	43	5	30
CC(C)[C@H](S)C(=O)NC1(C(=O)N[C@@H](Cc2c[nH]c3ccccc23)C(=O)O)CCCC1	92	2.1	86
CC(C)[C@H](S)C(=O)NC1(C(=O)N[C@@H](Cc2cccs2)C(=O)O)CCCC1	68	1.5	44
CC(C)[C@H](S)C(=O)NC1(C(=O)N[C@@H](Cc2ccc(O)cc2)C(=O)O)Cc2ccccc2C1	59	25	24
CC(C)[C@H](S)C(=O)NC1(C(=O)N[C@@H](Cc2ccc(F)cc2)C(=O)O)CCCC1	80	1.8	38
CC(C)[C@H](S)C(=O)NC1(C(=O)N[C@@H](CCc2ccccc2)C(=O)O)CCCC1	69	1.2	79
